ChEMBL document CHEMBL2440065, “Identification of a novel benzoxazolone derivative as a selective, orally active 18 kDa translocator protein (TSPO) ligand” (J Med Chem, 2013)
Activity calls are given as the source filed them. No cut-off for these calls is given here.

Tests used:
[1] = molecular target: D(1A) dopamine receptor (Homo sapiens) (UniProt P21728); assay: Binding affinity to human dopamine D1 receptor at 10 uM by radioligand binding assay
In short: (§1)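 Radioligand binding profiling panel across receptors and transporters linked to CNS, cardiovascular and pulmonary adverse events. Each target was tested once at 10 μM, run in duplicate.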

Rattus norvegicus [2] = assay: Anxiolytic-like activity in Sprague-Dawley rat vogel conflict model assessed as increase in number of shocks at 1 mg/kg, po after 1 hr; type: functional, organism-based; parameters: dose 1 mg/kg
[3] = molecular target: 5-hydroxytryptamine receptor 3A (Homo sapiens) (UniProt P46098); assay: Binding affinity to human serotonin 5HT3 receptor at 10 uM by radioligand binding assay; in short: as §1
[4] = molecular target: Sigma non-opioid intracellular receptor 1 (Homo sapiens) (UniProt Q99720); assay: Binding affinity to human sigma1 receptor at 10 uM by radioligand binding assay; in short: as §1
Rattus norvegicus [5] = organism: Rattus norvegicus; assay: Binding affinity to rat N-type calcium channel at 10 uM by radioligand binding assay
In short: (§2)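 Off-target radioligand binding panel: compound tested in duplicate at a single concentration of 10 μM in each assay. Activity is reported as percent inhibition of radioligand binding.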

[6] = molecular target: Galanin receptor type 1 (Homo sapiens) (UniProt P47211); assay: Binding affinity to human GAL1 receptor at 10 uM by radioligand binding assay; in short: as §1
[7] = molecular target: Nociceptin receptor (Homo sapiens) (UniProt P41146); assay: Binding affinity to human ORL1 receptor at 10 uM by radioligand binding assay; in short: as §1
Rattus norvegicus [8] = organism: Rattus norvegicus; assay: Binding affinity to rat non-selective GABAB receptor at 10 uM by radioligand binding assay; in short: as §2
[9] = molecular target: Bombesin receptor subtype-3 (Homo sapiens) (UniProt P32247); assay: Binding affinity to human bombesin BB3 receptor at 10 uM by radioligand binding assay; in short: as §1
[10] = molecular target: Adenosine receptor A1 (Homo sapiens) (UniProt P30542); assay: Binding affinity to human adenosine A1 receptor at 10 uM by radioligand binding assay; in short: as §1
[11] = molecular target: Gastrin/cholecystokinin type B receptor (Homo sapiens) (UniProt P32239); assay: Binding affinity to human CCK2 receptor at 10 uM by radioligand binding assay; in short: as §1
[12] = molecular target: Sodium-dependent noradrenaline transporter (Homo sapiens) (UniProt P23975); assay: Binding affinity to human norepinephrine transporter at 10 uM by radioligand binding assay; in short: as §1
[13] = molecular target: Glucocorticoid receptor (Homo sapiens) (UniProt P04150); assay: Binding affinity to human glucocorticoid receptor at 10 uM by radioligand binding assay; in short: as §1
[14] = molecular target: 5-hydroxytryptamine receptor 6 (Homo sapiens) (UniProt P50406); assay: Binding affinity to human serotonin 5HT6 receptor at 10 uM by radioligand binding assay; in short: as §1
[15] = molecular target: Vasopressin V1a receptor (Homo sapiens) (UniProt P37288); assay: Binding affinity to human vasopressin V1A receptor at 10 uM by radioligand binding assay; in short: as §1
Homo sapiens = organism: Homo sapiens; assay: Binding affinity to human nicotinic acetylcholine receptor at 10 uM by radioligand binding assay; in short: as §2
Rattus norvegicus [16] = organism: Rattus norvegicus; assay: Binding affinity to rat strychnine-sensitive glycine receptor at 10 uM by radioligand binding assay; in short: as §2
[17] = molecular target: Cholecystokinin receptor type A (Homo sapiens) (UniProt P32238); assay: Binding affinity to human CCK1 receptor at 10 uM by radioligand binding assay; in short: as §1
Rattus norvegicus [18] = organism: Rattus norvegicus; assay: Binding affinity to rat kainate receptor at 10 uM by radioligand binding assay; in short: as §2
[19] = molecular target: Neuropeptide Y receptor type 2 (Homo sapiens) (UniProt P49146); assay: Binding affinity to human Neuropeptide Y receptor Y2 at 10 uM by radioligand binding assay; in short: as §1
Rattus norvegicus [20] = organism: Rattus norvegicus; assay: Displacement of [3H]flumazenil from Sprague-Dawley rat cerebral cortex CBR at 10 uM after 1 hr by liquid scintillation counting analysis; type: tissue-based
Rattus norvegicus [21] = organism: Rattus norvegicus; assay: Binding affinity to rat GABAA receptor TBOB binding site at 10 uM by radioligand binding assay; in short: as §2
[22] = molecular target: Type-2 angiotensin II receptor (Homo sapiens) (UniProt P50052); assay: Binding affinity to human angiotensin AT2 receptor at 10 uM by radioligand binding assay; in short: as §1
[23] = molecular target: Histamine H3 receptor (Homo sapiens) (UniProt Q9Y5N1); assay: Binding affinity to human histamine H3 receptor at 10 uM by radioligand binding assay; in short: as §1
[24] = molecular target: Cannabinoid receptor 1 (Homo sapiens) (UniProt P21554); assay: Binding affinity to human CB1 receptor at 10 uM by radioligand binding assay; in short: as §1
[25] = molecular target: Beta-1 adrenergic receptor (Homo sapiens) (UniProt P08588); assay: Binding affinity to human adrenergic beta1 receptor at 10 uM by radioligand binding assay; in short: as §1
[26] = molecular target: Alpha-2A adrenergic receptor (Homo sapiens) (UniProt P08913); assay: Binding affinity to human adrenergic alpha2A receptor at 10 uM by radioligand binding assay; in short: as §1
[27] = molecular target: Vasopressin V1b receptor (Homo sapiens) (UniProt P47901); assay: Binding affinity to human vasopressin V1B receptor at 10 uM by radioligand binding assay; in short: as §1
[28] = molecular target: Muscarinic acetylcholine receptor M2 (Homo sapiens) (UniProt P08172); assay: Binding affinity to human muscarinic M2 receptor at 10 uM by radioligand binding assay; in short: as §1
Rattus norvegicus [29] = organism: Rattus norvegicus; assay: Binding affinity to rat L-type calcium channel dihydropyridine binding site at 10 uM by radioligand binding assay; in short: as §2
[30] = molecular target: Melanocortin receptor 4 (Homo sapiens) (UniProt P32245); assay: Binding affinity to human melanocortin MC4 receptor at 10 uM by radioligand binding assay; in short: as §1
[31] = molecular target: Sodium-dependent dopamine transporter (Homo sapiens) (UniProt Q01959); assay: Binding affinity to human dopamine transporter at 10 uM by radioligand binding assay; in short: as §1
Rattus norvegicus [32] = organism: Rattus norvegicus; assay: Binding affinity to rat N-methyl D-aspartate receptor phencyclidine binding site at 10 uM by radioligand binding assay; in short: as §2
Rattus norvegicus [33] = organism: Rattus norvegicus; assay: Binding affinity to rat GABAA receptor agonist binding site at 10 uM by radioligand binding assay; in short: as §2
[34] = molecular target: Muscarinic acetylcholine receptor M3 (Homo sapiens) (UniProt P20309); assay: Binding affinity to human muscarinic M3 receptor at 10 uM by radioligand binding assay; in short: as §1
[35] = molecular target: Adenosine receptor A2a (Homo sapiens) (UniProt P29274); assay: Binding affinity to human adenosine A2A receptor at 10 uM by radioligand binding assay; in short: as §1
[36] = molecular target: Neuropeptide Y receptor type 1 (Homo sapiens) (UniProt P25929); assay: Binding affinity to human Neuropeptide Y receptor Y1 at 10 uM by radioligand binding assay; in short: as §1
[37] = molecular target: 5-hydroxytryptamine receptor 2A (Rattus norvegicus) (UniProt P14842); assay: Binding affinity to rat non-selective serotonin 5HT2 receptor at 10 uM by radioligand binding assay; in short: as §1
Mesocricetus auratus = organism: Mesocricetus auratus; assay: Binding affinity to syrian hamster ATP-sensitive potassium channel at 10 uM by radioligand binding assay; in short: as §2
[38] = molecular target: Phosphodiesterase 4 (Homo sapiens) (UniProt P27815+Q08499+Q07343+Q08493); assay: Inhibition of human phosphodiesterase PDE4 at 10 uM; type: protein assay
[39] = molecular target: Beta-2 adrenergic receptor (Homo sapiens) (UniProt P07550); assay: Binding affinity to human adrenergic beta2 receptor at 10 uM by radioligand binding assay; in short: as §1
[40] = molecular target: Estrogen receptor beta (Homo sapiens) (UniProt Q92731); assay: Binding affinity to human ERbeta at 10 uM by radioligand binding assay; in short: as §1
[41] = molecular target: Somatostatin receptor type 2 (Homo sapiens) (UniProt P30874); assay: Binding affinity to human somatostatin sst2 receptor at 10 uM by radioligand binding assay; in short: as §1
[42] = molecular target: Mu-type opioid receptor (Homo sapiens) (UniProt P35372); assay: Binding affinity to human mu opiate receptor at 10 uM by radioligand binding assay; in short: as §1
[43] = molecular target: Corticotropin-releasing factor receptor 1 (Homo sapiens) (UniProt P34998); assay: Binding affinity to human CRF1 receptor at 10 uM by radioligand binding assay; in short: as §1
[44] = molecular target: 5-hydroxytryptamine receptor 4 (Cavia porcellus) (UniProt O70528); assay: Binding affinity to guinea pig serotonin 5HT4 receptor at 10 uM by radioligand binding assay; in short: as §1
[45] = molecular target: Substance-P receptor (Homo sapiens) (UniProt P25103); assay: Binding affinity to human tachykinin NK1 receptor at 10 uM by radioligand binding assay; in short: as §1
[46] = molecular target: Type-1 angiotensin II receptor (Homo sapiens) (UniProt P30556); assay: Binding affinity to human angiotensin AT1 receptor at 10 uM by radioligand binding assay; in short: as §1

Sequence of Galanin receptor type 1 (Homo sapiens) (P47211 whole entry): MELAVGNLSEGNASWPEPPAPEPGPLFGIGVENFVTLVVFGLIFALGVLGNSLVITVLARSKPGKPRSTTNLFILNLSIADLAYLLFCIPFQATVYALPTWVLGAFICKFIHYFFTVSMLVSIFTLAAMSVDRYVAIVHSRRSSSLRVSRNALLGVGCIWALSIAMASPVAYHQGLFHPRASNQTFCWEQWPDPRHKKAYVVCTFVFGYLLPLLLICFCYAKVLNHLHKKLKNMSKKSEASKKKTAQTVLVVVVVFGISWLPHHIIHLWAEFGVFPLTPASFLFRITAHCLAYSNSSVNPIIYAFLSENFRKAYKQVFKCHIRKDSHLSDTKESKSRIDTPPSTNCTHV
Sequence of Bombesin receptor subtype-3 (Homo sapiens) (P32247 whole entry): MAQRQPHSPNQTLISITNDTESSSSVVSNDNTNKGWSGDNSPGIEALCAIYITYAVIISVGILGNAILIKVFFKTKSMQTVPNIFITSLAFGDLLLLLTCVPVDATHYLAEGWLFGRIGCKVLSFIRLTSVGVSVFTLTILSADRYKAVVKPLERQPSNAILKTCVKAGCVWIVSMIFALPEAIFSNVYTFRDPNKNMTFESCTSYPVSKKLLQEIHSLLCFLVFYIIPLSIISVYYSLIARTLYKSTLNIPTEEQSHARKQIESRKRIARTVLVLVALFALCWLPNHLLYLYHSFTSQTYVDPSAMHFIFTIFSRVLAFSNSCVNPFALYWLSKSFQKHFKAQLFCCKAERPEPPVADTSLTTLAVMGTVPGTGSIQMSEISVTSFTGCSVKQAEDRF
Sequence of Melanocortin receptor 4 (Homo sapiens) (P32245 whole entry): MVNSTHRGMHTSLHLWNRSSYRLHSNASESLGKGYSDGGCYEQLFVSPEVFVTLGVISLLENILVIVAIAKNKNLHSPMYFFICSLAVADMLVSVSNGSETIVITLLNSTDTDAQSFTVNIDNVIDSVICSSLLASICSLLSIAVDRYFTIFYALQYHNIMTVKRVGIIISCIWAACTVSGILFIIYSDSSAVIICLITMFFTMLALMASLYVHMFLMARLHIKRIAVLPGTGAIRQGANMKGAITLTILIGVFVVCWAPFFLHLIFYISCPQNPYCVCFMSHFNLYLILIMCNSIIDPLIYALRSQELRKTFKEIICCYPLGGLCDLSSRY
Sequence of Histamine H3 receptor (Homo sapiens) (Q9Y5N1 whole entry): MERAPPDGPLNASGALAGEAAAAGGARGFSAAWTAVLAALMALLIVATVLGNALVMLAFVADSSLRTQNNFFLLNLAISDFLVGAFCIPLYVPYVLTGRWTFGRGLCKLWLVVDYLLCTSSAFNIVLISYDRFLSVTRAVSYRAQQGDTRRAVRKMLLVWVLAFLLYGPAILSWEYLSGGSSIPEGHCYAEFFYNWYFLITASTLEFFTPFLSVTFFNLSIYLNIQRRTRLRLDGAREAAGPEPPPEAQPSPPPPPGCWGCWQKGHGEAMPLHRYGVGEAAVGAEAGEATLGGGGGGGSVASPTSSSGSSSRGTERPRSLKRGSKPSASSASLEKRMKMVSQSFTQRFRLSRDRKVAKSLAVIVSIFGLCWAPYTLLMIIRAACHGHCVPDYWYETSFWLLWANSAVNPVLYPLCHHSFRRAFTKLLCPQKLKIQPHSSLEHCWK
Sequence of Adenosine receptor A1 (Homo sapiens) (P30542 whole entry): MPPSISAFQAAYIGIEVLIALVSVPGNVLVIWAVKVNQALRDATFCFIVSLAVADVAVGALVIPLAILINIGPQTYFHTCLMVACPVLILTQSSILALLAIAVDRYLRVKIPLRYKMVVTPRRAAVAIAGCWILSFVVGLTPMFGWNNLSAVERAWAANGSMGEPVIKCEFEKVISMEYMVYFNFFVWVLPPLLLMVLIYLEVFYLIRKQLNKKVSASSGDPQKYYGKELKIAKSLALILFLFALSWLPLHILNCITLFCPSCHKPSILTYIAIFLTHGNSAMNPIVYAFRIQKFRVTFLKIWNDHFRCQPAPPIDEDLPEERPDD
Sequence of 5-hydroxytryptamine receptor 2A (Rattus norvegicus) (P14842 whole entry): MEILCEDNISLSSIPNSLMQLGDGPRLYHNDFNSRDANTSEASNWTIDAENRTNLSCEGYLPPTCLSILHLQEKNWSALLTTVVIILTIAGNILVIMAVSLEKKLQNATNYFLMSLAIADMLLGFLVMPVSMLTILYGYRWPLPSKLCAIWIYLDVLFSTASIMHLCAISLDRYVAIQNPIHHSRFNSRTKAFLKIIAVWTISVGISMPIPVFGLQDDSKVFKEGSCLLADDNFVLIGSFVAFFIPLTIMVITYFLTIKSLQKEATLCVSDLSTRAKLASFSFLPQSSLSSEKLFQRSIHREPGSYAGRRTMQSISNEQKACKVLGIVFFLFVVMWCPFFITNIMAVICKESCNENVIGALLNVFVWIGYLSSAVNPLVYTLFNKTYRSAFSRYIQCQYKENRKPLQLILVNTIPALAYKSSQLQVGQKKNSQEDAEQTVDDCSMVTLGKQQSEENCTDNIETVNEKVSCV
Sequence of Vasopressin V1b receptor (Homo sapiens) (P47901 whole entry): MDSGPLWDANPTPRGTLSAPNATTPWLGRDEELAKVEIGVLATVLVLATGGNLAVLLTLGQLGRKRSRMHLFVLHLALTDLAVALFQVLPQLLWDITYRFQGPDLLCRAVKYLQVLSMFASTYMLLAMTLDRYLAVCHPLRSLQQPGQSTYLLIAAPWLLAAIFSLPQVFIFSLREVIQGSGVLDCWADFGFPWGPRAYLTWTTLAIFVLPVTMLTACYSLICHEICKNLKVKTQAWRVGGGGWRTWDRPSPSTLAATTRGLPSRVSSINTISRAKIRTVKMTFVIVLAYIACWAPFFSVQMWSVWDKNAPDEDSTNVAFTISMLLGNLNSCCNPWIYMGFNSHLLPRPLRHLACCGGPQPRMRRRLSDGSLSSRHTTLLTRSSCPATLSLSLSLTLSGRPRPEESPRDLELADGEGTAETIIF
Sequence of 5-hydroxytryptamine receptor 6 (Homo sapiens) (P50406 whole entry): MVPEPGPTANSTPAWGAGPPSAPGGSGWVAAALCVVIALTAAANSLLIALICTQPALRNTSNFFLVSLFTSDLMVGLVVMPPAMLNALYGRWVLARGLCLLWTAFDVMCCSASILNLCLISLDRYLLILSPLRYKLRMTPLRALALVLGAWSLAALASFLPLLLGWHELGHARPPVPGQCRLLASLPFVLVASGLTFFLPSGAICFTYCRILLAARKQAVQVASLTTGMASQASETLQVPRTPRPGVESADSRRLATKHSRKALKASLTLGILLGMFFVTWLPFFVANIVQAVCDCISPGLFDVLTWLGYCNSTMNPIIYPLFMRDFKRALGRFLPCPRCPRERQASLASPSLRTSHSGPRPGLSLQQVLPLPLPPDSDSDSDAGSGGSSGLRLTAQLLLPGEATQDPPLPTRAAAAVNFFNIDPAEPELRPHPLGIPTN
Sequence of Sigma non-opioid intracellular receptor 1 (Homo sapiens) (Q99720 whole entry): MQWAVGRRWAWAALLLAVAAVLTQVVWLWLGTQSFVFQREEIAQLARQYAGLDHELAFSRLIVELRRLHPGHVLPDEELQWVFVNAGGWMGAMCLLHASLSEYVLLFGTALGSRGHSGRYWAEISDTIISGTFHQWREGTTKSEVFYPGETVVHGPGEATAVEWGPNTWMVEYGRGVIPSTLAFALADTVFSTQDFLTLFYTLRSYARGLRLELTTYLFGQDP
Sequence of Somatostatin receptor type 2 (Homo sapiens) (P30874 whole entry): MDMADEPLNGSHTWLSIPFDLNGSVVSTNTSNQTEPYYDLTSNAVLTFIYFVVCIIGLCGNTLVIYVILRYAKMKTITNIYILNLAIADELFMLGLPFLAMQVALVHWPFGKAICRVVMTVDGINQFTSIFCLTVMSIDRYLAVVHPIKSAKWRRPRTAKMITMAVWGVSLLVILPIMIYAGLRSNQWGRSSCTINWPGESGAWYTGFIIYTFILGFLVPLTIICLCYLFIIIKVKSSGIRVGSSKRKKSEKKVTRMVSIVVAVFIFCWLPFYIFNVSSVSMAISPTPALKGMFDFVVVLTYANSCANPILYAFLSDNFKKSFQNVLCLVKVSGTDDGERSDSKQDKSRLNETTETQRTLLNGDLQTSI
Sequence of Gastrin/cholecystokinin type B receptor (Homo sapiens) (P32239 whole entry): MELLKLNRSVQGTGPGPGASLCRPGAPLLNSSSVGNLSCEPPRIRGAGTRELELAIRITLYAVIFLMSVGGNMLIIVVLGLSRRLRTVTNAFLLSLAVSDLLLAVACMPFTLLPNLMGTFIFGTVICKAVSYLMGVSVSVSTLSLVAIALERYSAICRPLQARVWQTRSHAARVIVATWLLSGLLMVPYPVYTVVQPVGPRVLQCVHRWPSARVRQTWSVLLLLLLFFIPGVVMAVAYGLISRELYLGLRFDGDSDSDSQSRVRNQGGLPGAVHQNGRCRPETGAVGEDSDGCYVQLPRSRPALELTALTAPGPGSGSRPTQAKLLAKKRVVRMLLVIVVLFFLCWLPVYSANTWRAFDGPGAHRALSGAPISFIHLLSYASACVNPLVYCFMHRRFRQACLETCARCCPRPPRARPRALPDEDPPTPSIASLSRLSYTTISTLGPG
Sequence of Muscarinic acetylcholine receptor M2 (Homo sapiens) (P08172 whole entry): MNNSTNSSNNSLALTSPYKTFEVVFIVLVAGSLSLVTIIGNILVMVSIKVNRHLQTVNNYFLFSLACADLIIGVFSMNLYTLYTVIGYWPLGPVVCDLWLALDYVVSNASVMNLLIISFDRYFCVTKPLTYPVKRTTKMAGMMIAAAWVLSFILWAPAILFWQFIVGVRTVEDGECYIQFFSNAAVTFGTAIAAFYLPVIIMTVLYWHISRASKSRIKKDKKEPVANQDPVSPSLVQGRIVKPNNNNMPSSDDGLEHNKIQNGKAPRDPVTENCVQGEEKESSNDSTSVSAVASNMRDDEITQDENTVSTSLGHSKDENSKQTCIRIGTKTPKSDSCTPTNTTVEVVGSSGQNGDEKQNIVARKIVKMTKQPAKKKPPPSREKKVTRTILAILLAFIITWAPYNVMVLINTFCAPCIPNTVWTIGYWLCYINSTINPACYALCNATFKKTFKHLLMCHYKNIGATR

SMILES: CN(C(=O)Cn1c(=O)oc2ccc(-c3cccnc3)cc21)c1ccc(C(F)(F)F)cc1
- inhibition [1]: inactive
- Activity (Rattus norvegicus [2]): Active
- inhibition [3]: inactive
- inhibition [4]: inactive
- inhibition (Rattus norvegicus [5]): inactive
- inhibition [6]: inactive
- inhibition [7]: inactive
- inhibition (Rattus norvegicus [8]): inactive
- inhibition [9]: inactive
- inhibition [10]: inactive
- inhibition [11]: inactive
- inhibition [12]: inactive
- inhibition [13]: inactive
- inhibition [14]: inactive
- inhibition [15]: inactive
- inhibition (Homo sapiens): inactive
- inhibition (Rattus norvegicus [16]): inactive
- inhibition [17]: inactive
- inhibition (Rattus norvegicus [18]): inactive
- inhibition [19]: inactive
- inhibition (Rattus norvegicus [20]): 0%
- inhibition (Rattus norvegicus [21]): inactive
- inhibition [22]: inactive
- inhibition [23]: inactive
- inhibition [24]: inactive
- inhibition [25]: inactive
- inhibition [26]: inactive
- inhibition [27]: inactive
- inhibition [28]: inactive
- inhibition (Rattus norvegicus [29]): inactive
- inhibition [30]: inactive
- inhibition [31]: inactive
- inhibition (Rattus norvegicus [32]): inactive
- inhibition (Rattus norvegicus [33]): inactive
- inhibition [34]: inactive
- inhibition [35]: inactive
- inhibition [36]: inactive
- inhibition [37]: inactive
- inhibition (Mesocricetus auratus): inactive
- inhibition [38]: inactive
- inhibition [39]: inactive
- inhibition [40]: inactive
- inhibition [41]: inactive
- inhibition [42]: inactive
- inhibition [43]: inactive
- inhibition [44]: inactive
- inhibition [45]: inactive
- inhibition [46]: inactive
